Screening results from PubChem.
IMP-1 inh: inhibitors of Pseudomonas aeruginosa IMP-1 metallo-beta-lactamase; purified IMP-1, nitrocefin hydrolysis, epi-absorbance fluorescence; inhibition, % at 5.6 µM; actives 0.45% (n = 290,000);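 active = inhibition above the mean plus 3 SD of all compounds in the same screening run, cut at about 4.5% in these data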;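 note: 0% = IMP-1 with DMSO and 100% = DMSO wells lacking enzyme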
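System: purified recombinant IMP-1 beta-lactamase. Medium: Zinc- and detergent-supplemented HEPES buffer, pH 7.1. Compound: one 5.6 µM dose […]. Schedule: 15 min preincubation plus 25 min reaction at 25 °C. Technique: Epi-absorbance fluorescence, 480 nm excitation, 530 nm emission.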
VIM-2 inh: blocks Pseudomonas aeruginosa VIM-2 metallo-beta-lactamase. purified VIM-2, nitrocefin hydrolysis, epi-absorbance fluorescence. inhibition, % at 5.6 µM. actives 0.89% (n = 290,000). AID 1527;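 active = inhibition above the mean of all tested compounds plus 3 SD, cutoff set per screening run, cut at about 7.5% in these data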;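 note: red hydrolysis product quenches plate fluorescence so inhibitors raise well fluorescence; 0% = enzyme with DMSO and 100% = DMSO without enzyme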
CHT inh: inhibitors of human choline transporter CHT; Q9GZV3; CHT-expressing cells, membrane potential dye, choline response; active compounds read low; B-score at 10 µM; actives 0.86% (n = 310,000); AID 488975;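 active = B-score over 3 SD under the library average, and starting fluorescence ratio not unusually high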;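 note: choline stimulus applied at its EC90 after an EC20 pre-addition; B-score computed on integrated fluorescence ratio after choline addition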
Target sequence (Q9GZV3 whole entry, looked up): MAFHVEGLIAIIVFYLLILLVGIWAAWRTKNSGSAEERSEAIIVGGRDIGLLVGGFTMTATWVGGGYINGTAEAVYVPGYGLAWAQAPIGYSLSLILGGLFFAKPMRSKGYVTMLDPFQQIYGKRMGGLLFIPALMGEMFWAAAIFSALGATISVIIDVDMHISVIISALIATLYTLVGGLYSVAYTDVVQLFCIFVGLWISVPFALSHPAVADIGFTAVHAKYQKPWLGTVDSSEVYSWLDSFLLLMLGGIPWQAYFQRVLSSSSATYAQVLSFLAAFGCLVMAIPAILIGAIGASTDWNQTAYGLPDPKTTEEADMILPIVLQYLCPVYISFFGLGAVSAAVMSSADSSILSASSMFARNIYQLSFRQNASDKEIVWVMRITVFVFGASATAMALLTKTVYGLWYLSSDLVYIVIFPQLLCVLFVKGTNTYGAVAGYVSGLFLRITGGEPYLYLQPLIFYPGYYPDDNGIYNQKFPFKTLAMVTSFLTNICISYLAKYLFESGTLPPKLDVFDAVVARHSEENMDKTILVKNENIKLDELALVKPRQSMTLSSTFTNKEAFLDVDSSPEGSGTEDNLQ
CHT PAM: allosterically activates the human high affinity choline transporter. Q9GZV3. CHT-expressing cells, membrane potential dye, choline EC20; active compounds read high; LV-AA mutant CHT in HEK293 cells. B-score at 10 µM. actives 0.49% (n = 310,000). AID 488977;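 active = initial fluorescence not abnormally high and integrated response B-score, plate-corrected, over 3 SD above library mean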
ANO1 block: mouse TMEM16A channel inhibition, primary screen | Q8BHY3 | AID 588511 | HEK293 TMEM16A/YFP iodide influx fluorescence, ionomycin | normalized B-score (activity score, 25-100; higher = stronger inhibition) at 10 µM | actives 1.2% (n = 310,000);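 active = ratio plate-corrected score three or more library SD toward inhibition, starting fluorescence score within five deviations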;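 note: score derived from kinetic fluorescence span divided by baseline fluorescence per well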
TMEM16A act: activates or potentiates the mouse TMEM16A chloride channel | HEK293 TMEM16A/YFP-H148Q/I152L, iodide quench fluorescence; active compounds read low | B-score at 10 µM | actives 0.3% (n = 340,000);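 active = fluorescence-ratio B-score plate-corrected deviation score at least 3 library SD below zero, with starting fluorescence score within 5 deviations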;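 note: channel opened by trigger with iodide after compound preincubation; score built on the fluorescence ratio of max minus min over baseline; more negative score means more quench and so TMEM16A activation or potentiation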
TMEM16A reconf: reconfirmed blocker of mouse TMEM16A calcium-activated chloride channel; HEK293 TMEM16A/YFP-H148Q, iodide quench fluorescence; ionomycin added to raise cell calcium; inhibition, % at 10 µM; AID 652189; shares compounds with ANO1 block; actives 39% (n = 2,300);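 active = mean duplicate percent inhibition, scaled so buffer wells are 0 and the reference blocker 100, over three buffer SD above buffer mean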
TMEM16A Ca cntr: alters calcium mobilization in TMEM16A HEK293 cells, counter-screen; calcium response (% of ionomycin), % at 10 µM; TMEM16A/YFP HEK293, Fluo4 calcium mobilization; shares compounds with ANO1 block; actives 2% (n = 2,300); AID 652231;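 active = duplicate-averaged calcium signal over 20% of the ionomycin maximum, relative to buffer baseline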;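 note: each well's signal is peak minus trough fluorescence divided by its pre-addition baseline; 0% = buffer wells and 100% = ionomycin wells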
Parental YFP cnt: counter-screen for TMEM16A inhibitors: effect in parental YFP-HEK293 cells; 2,300 tested, under 10 active; shares compounds with ANO1 block; iodide YFP quench, ionomycin; AID 652233; YFP ratio F(max-min)/F0 at 10 µM;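 active = yellow fluorescent protein signal ratio exceeding the buffer control mean by over 5 SD of those controls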;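 note: ratio is mean of duplicate wells from kinetic YFP trace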
ClC-1 rat inh: blocks the rat ClC-1 voltage-dependent chloride channel; shares compounds with ANO1 block; CHO ClC-1-YFP, iodide influx fluorescence quench; iodide control reads 0, buffer control 100; ratio percent, % at 10 µM; 2,300 tested, under 10 active; AID 652236;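 active = duplicate-mean ratio percent above the mean of iodide-only control wells, which defines zero, plus 5 of their SD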;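 note: higher percent means stronger block of ClC-1 iodide influx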
* hit, by the source's call; i = inactive; . = no result shown. Most compounds without a hit are left out; they make up all but 3.4% or so of the library.

SMILES | IMP-1 inh | VIM-2 inh | CHT inh | CHT PAM | ANO1 block | TMEM16A act | TMEM16A reconf | TMEM16A Ca cntr | Parental YFP cnt | ClC-1 rat inh
COc1cc(/C=C2/SC(=Nc3ccc(O)cc3)NC2=O)ccc1O | 0.1 | 4.4 | i | i | i | i | . | . | . | .
Cc1ccc(-c2cc(C(F)(F)F)n3nc(C(=O)NCCCn4ccnc4)cc3n2)cc1C | -1.8 | 3.8 | i | i | i | i | . | . | . | .
C=CCOc1ccc(/C=C2\SC(=S)N(NS(=O)(=O)c3ccccc3)C2=O)cc1 | -1.8 | -4.8 | -6.16* | i | 100* | i | 88.5%* | i | -1.09 | -48.5
COc1cccc(Nc2nc(NCC3CCCO3)c3ccccc3n2)c1 (configuration not stated) | -2.5 | -1.9 | i | i | 100* | i | 43.5%* | i | -1.07 | -19.0
CCc1ccc(NC(=O)CCCN2C(=O)C3CC=CCC3C2=O)cc1 (configuration not stated) | -2.0 | 0.2 | i | i | i | i | . | . | . | .
C=CCn1cc(C(=O)NCCCOCC)c(=O)c2cc(S(=O)(=O)N(CC)CC)ccc21 | -4.5 | -1.3 | i | i | i | i | . | . | . | .
Cc1ccc(NS(=O)(=O)c2sc3ccc(Cl)cc3c2C)cc1 | 0.6 | 1.1 | i | i | 100* | i | i | i | -0.98 | -7.0
CN(C(=O)c1ccc(OC2CCN(Cc3ccccn3)CC2)cc1)C1CCCCC1 | -4.5 | -2.7 | i | i | i | i | . | . | . | .
COc1cc(/C=C2\SC(=O)N(CCN)C2=O)ccc1OS(=O)(=O)c1cc(C)ccc1C | 0.1 | 1.8 | . | . | . | i | . | . | . | .
O=C(Nc1ccnn1C1CCN(CCCC2CCCC2)CC1)c1ccccc1Cl | -1.0 | -1.4 | i | i | i | i | . | . | . | .
Cc1cc(N2CCCC2=O)cc(C)c1S(=O)(=O)NCCOc1ccc(C(C)(C)C)cc1 | -0.7 | -1.4 | i | i | 25* | i | i | i | -1.09 | -29.0
O=C(OCC(=O)N1CCCc2ccccc21)c1ccccc1NCCO | . | . | i | i | i | i | . | . | . | .
O=C(Cn1nc(C(=O)O)c2ccccc2c1=O)Nc1ccc(Cl)c(S(=O)(=O)N2CCOCC2)c1 | . | . | . | . | . | i | . | . | . | .
CC1CN(S(=O)(=O)c2ccc(C(=O)Nc3nnc(-c4ccc5c(c4)CCCC5)o3)cc2)CC(C)O1 (configuration not stated) | -4.6 | -1.6 | i | i | 100* | i | 32.0%* | i | -0.998 | -13.5
O=C(CN(c1cccc([N+](=O)[O-])c1)S(=O)(=O)c1ccccc1)N1CCCCC1 | -1.7 | -3.2 | i | i | i | i | . | . | . | .
S=C(NCC1CCCCC1)Nc1ccc(Oc2ccccc2)cc1 | -2.6 | -1.9 | i | i | 100* | i | 20.0%* | i | -1.26 | -20.5
Cc1cccc(N2CCN(C(=O)CSCc3c(C)noc3C)CC2)c1C | -5.5 | -3.4 | i | i | 100* | i | 42.5%* | i | -0.848 | -18.5
COc1nc(C)cc(C)c1S(=O)(=O)c1ccccc1C | -2.1 | -4.0 | i | i | i | i | . | . | . | .
CCOC(=O)Cc1ccc(NC(=O)c2ccc(C(C)(C)C)cc2)cc1 | -1.2 | -3.0 | i | i | 100* | i | 32.5%* | i | -0.909 | 4.5
O=C(COc1ccccc1Cl)NCCCNC(=O)c1cnccn1 | 0.8 | 0.3 | i | i | i | i | . | . | . | .
CN1CCN(C(=O)c2cc(Cl)ccc2Cl)CC1 | -3.3 | -2.5 | i | i | i | i | . | . | . | .
Cc1ccccc1N1CCN(C2CCCN(C(=O)CCn3cnnn3)C2)CC1 (configuration not stated) | -2.1 | -1.3 | i | i | i | i | . | . | . | .
CCN(CC)CCCNC(=O)c1cc2nc(-c3ccccc3)cc(C(F)(F)F)n2n1 | -3.3 | 6.7 | i | i | 100* | i | i | i | -1.1 | -10.0
Cc1[nH]n(-c2ccc(Br)cc2)c(=O)c1/C=N/NC(=O)c1ccccc1 | -6.1 | -3.9 | -5.37* | i | 100* | i | 21.0%* | i | -0.782 | -18.0
COc1cc(/C=C2\SC(=S)N(CC(=O)O)C2=O)ccc1OC(=O)c1ccco1 | -1.3 | -4.3 | i | i | i | -5.49* | i | i | -1.41 | -78.0
SMILES | IMP-1 inh | VIM-2 inh | CHT inh | CHT PAM | ANO1 block | TMEM16A act | TMEM16A reconf | TMEM16A Ca cntr | Parental YFP cnt | ClC-1 rat inh
FC(F)(F)c1ccc(N2CCN(c3cc(-c4ccccc4)nc4ncnn34)CC2)nc1 | -1.9 | -0.4 | i | i | 100* | i | 35.5%* | i | -0.791 | -20.0
CCOCCCNS(=O)(=O)c1ccc(NC(=O)c2ccc(OC)c([N+](=O)[O-])c2)cc1 | -1.4 | -2.5 | i | i | i | i | . | . | . | .
N#Cc1c(NC(=O)c2ccc([N+](=O)[O-])o2)sc2c1CCC2 | -3.1 | -0.5 | i | i | 100* | i | 41.0%* | i | -1.19 | -5.5
CCCCN(CCCC)c1nc(OC)nc(-n2nnc(C(C)=O)c2C)n1 | -1.4 | -4.0 | i | i | 25* | i | 17.0%* | i | -1.1 | -12.5
COc1ccc(S(=O)(=O)N2CCC(O)(c3ccc(Cl)cc3)CC2)cc1 | -3.6 | -3.1 | i | i | 25* | i | 21.0%* | i | -1.06 | -9.5
Cc1c(C(=O)N2CCN(CC(=O)Nc3ccccc3Cl)CC2)oc2ccc(Br)cc12 | . | . | . | . | . | i | . | . | . | .
CNC(=O)/C(C#N)=C/c1c(N2CCN(c3cccc(Cl)c3)CC2)nc2c(C)cccn2c1=O | -0.5 | 4.0 | i | i | i | i | . | . | . | .
O=C(O)[C@H](Cc1ccccc1)NC(=O)N1CCN(c2cccc(C(F)(F)F)c2)CC1 | -3.2 | -2.1 | i | i | i | i | . | . | . | .
C=CCn1c(SCCN)nnc1-c1cccc(S(=O)(=O)N2CCOCC2)c1 | . | . | . | . | . | i | . | . | . | .
CC1CN(C(=O)CCC(=O)N2CCN(c3cccc(C(F)(F)F)c3)CC2)c2ccccc2O1 (configuration not stated) | 2.3 | -0.2 | i | i | 25* | i | 20.0%* | i | -0.946 | -3.5
